High-throughput results from PubChem.
Sampled rows, rich in hits. Any-hit rate of the full collection: about 9.2%.
HUVEC inhibit: inhibitors of HUVEC proliferation, primary screen, cell-based, 384-well. viability, % at 10 µM (by protocol). 86,000 compounds, 1.1% hits. CellTiter-Glo luminescence, 72 h; hits give low values;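 active = viability at or below 30%; inactive = viability above 30%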;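 also: 100% = median luminescence of DMSO-only cell control wells on each plate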
ERa SRC1 pot: enhancers of ERα–SRC-1 coactivator binding, primary screen, biochemical, TR-FRET, ERα LBD, low estradiol | coactivator binding (% of control), % at 25.6 µM | AID 639, 2007 | TR-FRET ERalpha-LBD/SRC-Cy5 coactivator binding, 2 h; 100 = basal binding, no effect | 86,000 compounds, 1.3% hits; in the data active = activity above about 200%;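 also: binding measured in presence of low estradiol as agonist stimulus; 0% = peptide alone without receptor and 100% = receptor with peptide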
ERb SRC1 inh: inhibitors of ERβ-SRC1 coactivator interaction, primary screen, biochemical, TR-FRET, ERβ LBD, SRC-1 peptide. Estrogen receptor beta (Homo sapiens), Q92731. TR-FRET ER-beta LBD / SRC1-Cy5 peptide binding; receptor agonist-loaded with 1 µM estradiol. inhibition, % at 25.6 µM. 86,000 compounds, 1.3% hits. AID 633, 2007;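 active = compounds whose percent inhibition of the receptor-coactivator binding signal exceeds about 50% in the single-dose screen, limit read from the data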;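 also: 0% = receptor plus peptide wells without compound and 100% = peptide-only wells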
Target sequence (Q92731 whole entry, looked up, the tested form may be a part): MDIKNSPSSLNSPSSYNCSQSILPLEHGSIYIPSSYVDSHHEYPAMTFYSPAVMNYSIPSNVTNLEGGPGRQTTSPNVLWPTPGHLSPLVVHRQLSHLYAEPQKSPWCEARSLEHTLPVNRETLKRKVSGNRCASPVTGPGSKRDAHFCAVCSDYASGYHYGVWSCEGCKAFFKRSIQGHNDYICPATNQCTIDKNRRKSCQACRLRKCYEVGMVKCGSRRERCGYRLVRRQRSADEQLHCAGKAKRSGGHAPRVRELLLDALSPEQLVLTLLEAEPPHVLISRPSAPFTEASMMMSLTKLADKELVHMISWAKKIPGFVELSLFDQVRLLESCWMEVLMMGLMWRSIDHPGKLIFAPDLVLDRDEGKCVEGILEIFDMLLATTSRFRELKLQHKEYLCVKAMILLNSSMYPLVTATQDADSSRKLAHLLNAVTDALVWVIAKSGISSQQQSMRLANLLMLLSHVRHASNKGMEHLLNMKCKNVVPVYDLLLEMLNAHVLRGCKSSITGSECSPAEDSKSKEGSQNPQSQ
H69AR inhibit: proliferation blockers of H69AR lung cancer cells, primary screen, cell-based, human, 86K library. H69AR lung tumor viability, ATP luminescence, 72 h; hits give low values. viability, % at 10 µM. 85,000 compounds, 6% hits. AID 598, 2007;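 active = viability at or below 40%; inactive = viability above 40%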;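 also: multidrug resistant small cell line overexpressing MRP-1 efflux transporter; 100% = mean luminescence of untreated control wells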
ERa SRC1 inh: ERα–SRC-1 coactivator interaction inhibitors, primary screen, biochemical, TR-FRET, ERα LBD, estradiol-bound; TR-FRET ER-alpha LBD / SRC-1 peptide; inhibition, % at 25.6 µM; 86,000 compounds, 1.7% hits; in the data active = inhibition above about 50%;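 also: 0% = receptor plus peptide control and 100% = peptide only without receptor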
Lung fibro prol: antiproliferative effect on LL 47 fibroblasts – human, LL 47 cells, CellTiter-Glo luminescence, primary screen; viability, % at 10 µM; 85,000 compounds, 1.1% hits; LL 47 human lung fibroblast viability, ATP luminescence; hits give low values;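 active = viability at or below 50% in the single dose screen; inactive = viability above 50%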;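 also: compound exposure lasted 72 h before the ATP readout; 100% = median luminescence of untreated cell-only wells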
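Test system: LL 47 human lung fibroblasts / Quantity: 1,150 cells in each well / Medium: IMEM growth medium with 15% fetal bovine serum / Incubation: 72 h compound exposure at 37 °C after overnight plating / Detection: CellTiter-Glo luminescence measuring cellular ATP / Read-out: % viability versus median cells-only luminescence / Benchmarks: cell-only wells, no compound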
Starred values were filed as active, the others as inactive; . = not tested or not shown; [ ] = remark or other dose.

SMILES	HUVEC inhibit	ERa SRC1 pot	ERb SRC1 inh	H69AR inhibit	ERa SRC1 inh	Lung fibro prol
COc1ccccc1-c1noc(-c2ccncc2)n1	91	113	-2	92	3	103
O=C1CCCN1CCC1CCN(C2CC(=O)N(c3ccc(Cl)cc3)C2=O)CC1 (configuration not stated)	103	127	-26	100	-32	104
CN1CCN(c2ccc(Cl)cc2NS(=O)(=O)c2ccccc2Cl)CC1	80	120	3	67	11	.
O=C(NCCc1ccccc1)NC1CCCCC1	93	102	11	92	-3	102
O=C(Nc1ccc(SC(F)F)cc1)c1cccc2nc3ccccc3nc12	26*	100	-9	10*	-6	39*
Cc1cc(C)c(O)c(-c2cc(C(=O)Nc3ccc(S(=O)(=O)N4CCOCC4)cc3)[nH]n2)c1	36	123	-1	9.2*	4	41*
O=C(Nc1cc2nn(-c3ccccc3)nc2cc1Cl)c1ccco1	54	100	30	42	62*[fluorescence artefact?]	97
CC(=O)c1cnc2c(-c3ccc(Cl)cc3)c(C)nn2c1C	28*	124	-51	84	-6	83
CCC(=O)NC(c1cccc([N+](=O)[O-])c1)c1c(OC(C)=O)ccc2ccccc12 (configuration not stated)	84	95	-3	97	-6	104
Cc1ccc(-c2nn(CC(=O)N(C)C)c(=O)c3ccccc23)cc1S(=O)(=O)N(C)C	100	114	-6	70	-6	96
CC(C)(C)OC(=O)N1CCCC1C(=O)NC(Cc1ccccc1)C(=O)O (configuration not stated)	106	121	-7	110	-4	97
COC(=O)C(NC(=O)c1ccc(C)cc1)(Nc1cccc(C)n1)C(F)(F)F (configuration not stated)	102	107	-6	98	-10	99
O=C(NC1CCCCC1)N(CCN1CCOCC1)Cc1cc2cc3c(cc2[nH]c1=O)OCCO3	85	92	-15	80	0	87
O=C(CCS(=O)(=O)Cc1ccccc1)Nc1nc2c(s1)CCCC2	60	117	-11	22*	-6	63
O=C(NCc1cccs1)C1CCN(c2ccc(S(=O)(=O)N3CCOCC3)cc2Cl)CC1	54	113	1	18*	-3	59
COc1ccc(-c2n[nH]c(C)c2-c2ccc(Cl)cc2)c(O)c1	30	64	-4	48	6	66
COc1ccc(C(=O)Oc2c(CN3CCOCC3)cc(Cl)c3cccnc23)cc1	82	114	7	2.4*	1	47*
Cc1ccc2c(c1)NC(=O)CC(c1ccccc1)=N2	104	107	7	87	0	106
Brc1ccc(-c2cnc(-c3cccs3)o2)cc1	96	124	2	89	-1	92
O=C(NCCN1CCCCCC1)c1ccc(CS(=O)(=O)c2ccc(Br)cc2)o1	100	66	50	92	81*[fluorescence artefact?]	98
CCc1nc2ccccc2c(C(=O)OCC(=O)Nc2cccc(S(=O)(=O)N3CCOCC3)c2)c1C	57	115	-18	22*	-13	76
O=C(NCc1cccnc1)NC1(C(F)(F)F)Oc2ccc(Cl)cc2O1 (configuration not stated)	51	82	8	31*	-6	70
C=CCN=C(NC#N)SCc1ccccc1	106	115	-6	92	7	102
CNC(=O)Cn1nc(C)c2ccccc2c1=O	96	109	20	88	16	100
CCOc1ccccc1N(CC(=O)NC1CCCC1)C(=O)CCCC(=O)Nc1ccccn1	110	112	2	90	-11	99
SMILES	HUVEC inhibit	ERa SRC1 pot	ERb SRC1 inh	H69AR inhibit	ERa SRC1 inh	Lung fibro prol
O=C(c1ccco1)N1CCN(c2ncnc3scc(-c4ccccc4)c23)CC1	100	100	-7	40*	-6	113
COc1ccc(NC(=O)C2CCCN(C)C2)cc1OCC(C)C (configuration not stated)	100	102	-3	91	-4	103
CN(C)CCNc1ncnc2c1sc1nc(N3CCOCC3)c3c(c12)CC(C)(C)SC3	17*	89	-6	94	5	16*
Cc1ccc(C(=O)N2CCOCC2)cc1S(=O)(=O)Nc1cccc(C)c1C	95	103	5	81	-12	98
COc1cccc(NC(=O)Nc2nnc(-c3ccccc3SCc3ccccc3)s2)c1	79	112	-18	17*	0	66
O=C(O)C[CH2][Ge](=[O])[O][Ge](=[O])[CH2]CC(=O)O	107	112	-6	86	-5	100
CCN(CC)C(=O)CSc1nc(N)c2c3c(sc2n1)CC(C)CC3 (configuration not stated)	89	93	-5	37*	8	97
CC1(C)Oc2ccc(NC(=O)C3COc4ccccc4O3)cc2O1 (configuration not stated)	89	98	7	88	29	108
O=C(Nc1nc(-c2ccc(Cl)s2)cs1)c1cccs1	69	101	6	34*	-1	90
CCOC(=O)CSc1nnc(Cc2cc(=O)[nH]c(=O)[nH]2)n1-c1ccc(Cl)cc1	96	119	96*[fluorescence artefact?]	98	0	100
CC(=O)Nc1ccc(S(=O)(=O)NC2=C(N3CCN(Cc4ccccc4)CC3)C(=O)c3ccccc3C2=O)cc1	7.0*	89	-11	31*	-12	103
Cc1n[nH]c(C)c1N1C(=O)c2cccc3c(N4CCCCCC4)ccc(c23)C1=O	84	126	-5	35*	-8	87
COc1ccc(CNC(=O)C(c2ccc(C)o2)N(Cc2cccs2)C(=O)Cc2cccs2)cc1 (configuration not stated)	71	109	-1	24*	-1	96
Cc1ccc2c(c1)c1ncnc(N3CCC4(CC3)OCCO4)c1n2C	75	109	-27	29*	-39	90
Cc1cccc(NC(=O)c2c(O)c3cccc4c3n(c2=O)CCC4)n1	103	114	4	85	1	100
COc1ccc(-c2cnc(N)nc2-c2ccc(OC)cc2O)cc1	89	74	-16	49	-34	103
CN(C)c1ccc(-c2nnn(Cc3ccccc3Br)n2)cc1	96	112	-12	90	-10	98
O=C(O)Cc1ccc(NC(=O)c2ccc(NC(=O)c3ccco3)cc2)cc1	99	84	18	90	26	99
CCOc1ccccc1NC(=O)c1ccc(NC(=O)c2ccco2)cc1	87	108	-7	53	-6	77
CC1CCCCC1NC(=S)Nc1ccc(SC(F)F)cc1 (configuration not stated)	42	112	-1	32*	-1	44*
O=c1c2c3c(sc2nc2sc(CN4CCCCC4)cn12)CCCC3	115	268*[fluorescence artefact?]	29	58	51*[fluorescence artefact?]	96
